Source: ChEMBL document CHEMBL4049440, “First Dual Inhibitors of Steroid Sulfatase (STS) and 17β-Hydroxysteroid Dehydrogenase Type 1 (17β-HSD1): Designed Multiple Ligands as Novel Potential Therapeutics for Estrogen-Dependent Diseases” (J Med Chem, 2017)
Calls of active or inactive are those of the source. The rule behind the calls is not given here.

Legend:
[1] = molecular target: T1, 17-beta-hydroxysteroid dehydrogenase type 1 (Homo sapiens, UniProt P14061); assay: Inhibition of human placental cytosolic 17beta-HSD1 using [3H]-E1/E1 substrate and NADH after 10 mins by HPLC based radio-detection method
T1 sequence (P14061 whole entry): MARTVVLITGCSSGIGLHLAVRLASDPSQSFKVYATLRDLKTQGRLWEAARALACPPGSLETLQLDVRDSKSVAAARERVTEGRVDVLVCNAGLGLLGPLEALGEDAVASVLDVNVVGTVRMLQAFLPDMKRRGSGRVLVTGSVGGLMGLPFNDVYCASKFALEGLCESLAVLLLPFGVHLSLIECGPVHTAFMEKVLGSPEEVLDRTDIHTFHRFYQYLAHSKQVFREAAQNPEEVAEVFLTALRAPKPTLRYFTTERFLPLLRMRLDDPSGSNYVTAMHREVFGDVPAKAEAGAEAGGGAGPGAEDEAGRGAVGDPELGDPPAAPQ
Procedure, shortened: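 Cell-free assay with the cytosolic fraction of human placenta as the 17β-HSD1 source and radiolabeled E1 as substrate, with test compound present.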

[2] = molecular target: T2, Steryl-sulfatase (Homo sapiens) (UniProt P08842); assay: Inhibition of STS in human T47D cells at 1 uM preincubated for 1 hr followed by addition of [3H]-E1S/E1S as substrate measured after 24 hrs by HPLC based radio-detection method; type: cell-based
T2 sequence (whole entry): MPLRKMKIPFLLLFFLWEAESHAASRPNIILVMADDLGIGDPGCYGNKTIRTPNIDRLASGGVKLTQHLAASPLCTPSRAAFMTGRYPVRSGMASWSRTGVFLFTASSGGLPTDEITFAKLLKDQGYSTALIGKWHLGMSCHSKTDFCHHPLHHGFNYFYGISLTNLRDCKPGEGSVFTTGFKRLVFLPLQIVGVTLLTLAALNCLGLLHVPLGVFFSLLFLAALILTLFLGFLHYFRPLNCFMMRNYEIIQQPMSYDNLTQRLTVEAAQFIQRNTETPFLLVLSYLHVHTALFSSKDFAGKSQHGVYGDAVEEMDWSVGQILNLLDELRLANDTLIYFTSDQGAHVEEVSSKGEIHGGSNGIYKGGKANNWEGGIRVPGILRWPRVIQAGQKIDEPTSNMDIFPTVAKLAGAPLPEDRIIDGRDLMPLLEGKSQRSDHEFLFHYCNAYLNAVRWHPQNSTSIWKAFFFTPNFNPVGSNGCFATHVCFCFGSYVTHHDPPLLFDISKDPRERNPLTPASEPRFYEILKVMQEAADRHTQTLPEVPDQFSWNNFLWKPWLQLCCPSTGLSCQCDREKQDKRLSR

[3] = molecular target: T1, 17-beta-hydroxysteroid dehydrogenase type 1; assay: Inhibition of 17beta-HSD1 in human T47D cells preincubated for 1 hr followed by addition of [3H]-E1/E1 as substrate measured after 30 mins by HPLC based radio-detection method; type: cell-based
[4] = molecular target: T2, Steryl-sulfatase (Homo sapiens); assay: Irreversible inhibition of STS in human T47D cells at 1 uM preincubated for 2 hrs followed by compound washout and addition of [3H]-E1S/E1S as substrate measured after 24 hrs by HPLC based radio-detection method; type: cell-based
[5] = system: T47D; assay: Antiproliferative activity against E1S/E1-stimulated human T47D cells assessed as cell viability at 50 to 200 nM measured after 7 days after MTT assay relative to control; type: functional
[6] = molecular target: T2, Steryl-sulfatase (Homo sapiens); assay: Inhibition of STS in human T47D cells assessed as [3H]-E1S level at 200 nM after 48 hrs by HPLC based radio-detection method; type: cell-based; design: scale not given: the % may be the effect or the level left
[7] = molecular target: T3, 17-beta-hydroxysteroid dehydrogenase type 1 (Homo sapiens) (UniProt P14061); assay: Inhibition of 17beta-HSD1 in human T47D cells assessed as [3H]-E1 level at 200 nM after 48 hrs by HPLC based radio-detection method (reference value: 0.9%); type: cell-based; design: scale not given: the % may be the effect or the level left
T3 sequence (whole entry): T1 sequence (P14061 whole entry)

[8] = molecular target: T3, 17-beta-hydroxysteroid dehydrogenase type 1 (Homo sapiens); assay: Inhibition of 17beta-HSD1 in human T47D cells assessed as [3H]-E2 level at 200 nM after 48 hrs by HPLC based radio-detection method (reference value: 95.2%); type: cell-based; design: scale not given: the % may be the effect or the level left
[9] = molecular target: T2, Steryl-sulfatase (Homo sapiens); assay: Inhibition of human placental microsomal STS assessed as formation of E1 at 1 uM preincubated for 30 mins followed by addition of E1S as substrate measured after 20 mins by ELISA
Procedure, shortened: (§1)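 Human placental STS incubated with estrone sulfate (E1S) as substrate in the presence of inhibitor; estrone (E1) formed was quantified by ELISA.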

[10] = Selectivity factor, ratio of IC50 for human placental microsomal 17beta-HSD2 cells to IC50 for human placental cytosolic 17beta-HSD1
[11] = molecular target: T4, Steryl-sulfatase (Homo sapiens, UniProt P08842); assay: Inhibition of human placental microsomal STS assessed as formation of E1 preincubated for 30 mins followed by addition of E1S as substrate measured after 20 mins by ELISA; procedure, shortened: as §1
T4 sequence (P08842 whole entry): T2 sequence (whole entry)

[12] = Drug degradation in Tris-HCl buffer assessed as formation of metabolite containing phenolic OH-group by measuring remaining parent compound levels at pH 7.2 after 30 mins
Procedure, shortened: (§2)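 Compound incubated in 20 mM Tris-HCl buffer, pH 7.2, at 37 °C for 30 min. Remaining parent compound was measured, with sulfamate cleavage to the phenolic OH product monitored.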

[13] = molecular target: T5, 17-beta-hydroxysteroid dehydrogenase type 2 (Homo sapiens, UniProt P37059); assay: Inhibition of human placental microsomal 17beta-HSD2 using [3H]-E2/E2 substrate and NAD+ after 20 mins by HPLC based radio-detection method
T5 sequence (P37059 whole entry): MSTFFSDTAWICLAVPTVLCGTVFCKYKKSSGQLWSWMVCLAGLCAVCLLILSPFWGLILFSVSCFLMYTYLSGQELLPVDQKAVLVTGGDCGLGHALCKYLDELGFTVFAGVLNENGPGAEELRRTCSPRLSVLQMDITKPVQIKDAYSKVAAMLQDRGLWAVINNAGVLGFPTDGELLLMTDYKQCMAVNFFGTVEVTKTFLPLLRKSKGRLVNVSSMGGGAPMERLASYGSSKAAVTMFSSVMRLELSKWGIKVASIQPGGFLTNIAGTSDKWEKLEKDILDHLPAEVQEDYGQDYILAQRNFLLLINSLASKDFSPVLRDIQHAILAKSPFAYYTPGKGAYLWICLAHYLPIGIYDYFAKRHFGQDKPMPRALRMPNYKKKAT

[14] = molecular target: T3, 17-beta-hydroxysteroid dehydrogenase type 1 (Homo sapiens); assay: Inhibition of 17beta-HSD1 in human T47D cells at 1 uM preincubated for 1 hr followed by addition of [3H]-E1/E1 as substrate measured after 30 mins by HPLC based radio-detection method; type: cell-based
[15] = molecular target: T3, 17-beta-hydroxysteroid dehydrogenase type 1 (Homo sapiens); assay: Inhibition of human placental cytosolic 17beta-HSD1 at 1 uM using [3H]-E1/E1 substrate and NADH after 10 mins by HPLC based radio-detection method
Procedure, shortened: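 Enzyme from the cytosolic fraction of human placenta, incubated with radiolabelled estrone as substrate. Values are the mean of at least two independent experiments, each run in duplicate, with standard deviation under 15%.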

[16] = molecular target: T6, 17beta-HSD2 (17-beta-hydroxysteroid dehydrogenase type 2) (Homo sapiens, UniProt P37059); assay: Inhibition of human placental microsomal 17beta-HSD2 at 1 uM using [3H]-E2/E2 substrate and NAD+ after 20 mins by HPLC based radio-detection method; details: human placental microsomal 17beta-HSD2, probe [3H]-E2/E2
T6 sequence (P37059 whole entry): T5 sequence (P37059 whole entry)

[17] = Stability of the compound in Tris-HCl buffer at pH 7.2 after 30 mins; type: physicochemical; details: pH 7.2, 0.5 h; procedure, shortened: as §2
[18] = molecular target: T4, Steryl-sulfatase; assay: Inhibition of STS in human T47D cells preincubated for 1 hr followed by addition of [3H]-E1S/E1S as substrate measured after 24 hrs by HPLC based radio-detection method; type: cell-based
[19] = molecular target: T4, Steryl-sulfatase; assay: Irreversible inhibition of STS in human T47D cells preincubated for 2 hrs followed by compound washout and addition of [3H]-E1S/E1S as substrate measured after 24 hrs by HPLC based radio-detection method; type: cell-based
[20] = system: T47D; assay: Antiproliferative activity against E1S/E1-stimulated human T47D cells assessed as reduction in cell viability measured after 7 days after MTT assay; type: functional, cell-based
[21] = molecular target: T2, Steryl-sulfatase (Homo sapiens); assay: Inhibition of STS in human T47D cells assessed as [3H]-E1S level at 400 nM after 48 hrs by HPLC based radio-detection method (reference value: 3.9%); type: cell-based; design: scale not given: the % may be the effect or the level left
[22] = molecular target: T3, 17-beta-hydroxysteroid dehydrogenase type 1 (Homo sapiens); assay: Inhibition of 17beta-HSD1 in human T47D cells assessed as [3H]-E1 level at 400 nM after 48 hrs by HPLC based radio-detection method (reference value: 0.9%); type: cell-based; design: scale not given: the % may be the effect or the level left
[23] = molecular target: T3, 17-beta-hydroxysteroid dehydrogenase type 1 (Homo sapiens); assay: Inhibition of 17beta-HSD1 in human T47D cells assessed as [3H]-E2 level at 400 nM after 48 hrs by HPLC based radio-detection method (reference value: 95.2%); type: cell-based; design: scale not given: the % may be the effect or the level left
[24] = system: T47D; assay: Cytotoxicity against human T47D cells assessed as reduction in cell viability at 400 nM after 7 days by MTT assay; type: cell-based; details: 168 h, 0.4 µM
[25] = system: HEK293; assay: Cytotoxicity against HEK293 cells assessed as reduction in cell viability at 0.1 to 1 uM after 48 hrs by MTT assay; type: cell-based; details: human, hek293, 48 h
[26] = system: T47D; assay: Antiproliferative activity against E2-stimulated human T47D cells assessed as reduction in cell viability at 400 nM measured after 7 days after MTT assay; type: functional, cell-based
[27] = molecular target: T3, 17-beta-hydroxysteroid dehydrogenase type 1 (Homo sapiens); assay: Irreversible inhibition of 17beta-HSD1 in human T47D cells at 50 nM preincubated for 2 hrs followed by compound washout and addition of […] as substrate measured after 24 hrs by HPLC based radio-detection method; type: cell-based

O=C(c1ccc(-c2ccc(O)cc2)s1)c1c(F)ccc(O)c1F
IC50 [1]: 3.1 nM | inhibition [2]: < 5% | IC50 [3]: 7.9 nM | inhibition [4]: < 5% | Activity [5]: 150% | Activity [6]: 3.5% | Activity [7]: 88.4% | Activity [8]: 7.9% | inhibition [9]: < 10% | Ratio IC50 [10]: 23.1

NS(=O)(=O)Oc1ccc(-c2ccc(C(=O)c3c(F)ccc(O)c3F)s2)c(F)c1F
IC50 [11]: 105 nM | IC50 [1]: 2.7 nM | Stability [12]: 28% | Ratio IC50 [10]: 8.6 | IC50 [13]: 23.2 nM

NS(=O)(=O)Oc1ccc(-c2ccc(C(=O)c3c(F)ccc(O)c3F)s2)c(F)c1Cl
IC50 [11]: 244 nM | IC50 [1]: 1.4 nM | Stability [12]: 22% | Ratio IC50 [10]: 13.2 | IC50 [13]: 18.4 nM

NS(=O)(=O)Oc1ccc2c3c(c(=O)oc2c1)CCCCC3 [IROSUSTAT]
inhibition [14]: < 5% | Activity [5]: 200% | Activity [6]: 50% | Activity [7]: 0.8% | Activity [8]: 49.2% | inhibition [15]: < 10% | inhibition at 20 min, 1 µM [16]: < 10%

Cc1cc(OS(N)(=O)=O)ccc1-c1ccc(C(=O)c2c(F)ccc(O)c2F)s1
IC50 [11]: 35 nM | IC50 [1]: 43.5 nM | Stability [17]: Stable | Ratio IC50 [10]: 0.9 | IC50 [13]: 40 nM

NS(=O)(=O)Oc1ccc(-c2ccc(C(=O)c3c(F)ccc(O)c3F)s2)c(Cl)c1
IC50 [11]: 19.4 nM | IC50 [1]: 10.2 nM | IC50 [18]: 3.4 nM | IC50 [3]: 60.9 nM | IC50 [19]: 3.9 nM | Activity [20]: Dose-dependent effect | Stability [17]: Stable | Ratio IC50 [10]: 1.9 | IC50 [13]: 19.1 nM

NS(=O)(=O)Oc1ccc(-c2ccc(C(=O)c3c(F)ccc(O)c3F)s2)cc1Cl
IC50 [11]: 143 nM | IC50 [1]: 1.1 nM | IC50 [18]: 15.6 nM | IC50 [3]: 22.2 nM | IC50 [19]: 16.4 nM | Activity [20]: Dose-dependent effect | Activity [21]: 50% | Activity [22]: 48.9% | Activity [23]: 1.1% | Activity [24]: Non-Toxic | Activity [25]: Non-Toxic | Activity [26]: inactive | Stability [17]: Stable | inhibition [27]: inactive | Ratio IC50 [10]: 33 | IC50 [13]: 36.1 nM
